Measurements collected from several papers.
Protocols differ between the studies behind these lines.
FGFR1: Fibroblast growth factor receptor 1 (FGFR1, Homo sapiens, UniProt P11362)
FGFR1 V561M: Fibroblast growth factor receptor 1 (FGFR1, Homo sapiens, UniProt P11362, V561M)

N#CCCc1ccc2c(c1)-c1[nH]c3ccc([N+](=O)[O-])cc3c1CC(=O)N2 — remaining signal (FGFR1; cell-free assay; 0.5 µM): 91.9%
C/C=C/C(=O)Nc1ccc(-n2nc3c(=O)[nH]nc(N)c3c2-c2oc3ccc(C)cc3c2C)cc1 — inhibition (FGFR1; enzyme activity, inhibitor, ELISA; 10 nM): 20.2%
CC/C(=N\NC(=O)NCc1cccc(O)c1)c1ccc(O)c(C)c1O — inhibition (FGFR1 V561M; enzyme activity, inhibitor; 0.1 µM): 10.8%
COc1cc2nccc(Oc3ccc(NC(=O)c4c5n(n(-c6ccc(F)cc6)c4=O)CCCC5)cc3)c2cc1OC — inhibition (FGFR1; enzyme activity, inhibitor; 0.1 µM): -7%
Nc1ncnc2occ(-c3ccc(NC(=O)Nc4cc(C(F)(F)F)ccc4F)cc3)c12 — remaining signal (FGFR1; cell-free assay; 20 µM): 0.15%
CNC(=O)c1cc(Oc2ccc(NC(=O)Nc3ccc(Cl)c(C(F)(F)F)c3)cc2)ccn1 — inhibition (FGFR1; enzyme activity, inhibitor; 0.3 µM): 69%
C=CC(=O)Nc1cc(Nc2nccc(Nc3cc(Cl)c(F)cc3C(C)(C)O)n2)c(OC)cc1N1CC[C@@H](N(C)C)C1 — inhibition (FGFR1 V561M; enzyme activity, inhibitor; 1 µM): 1%
Clc1ccc(Nc2nnc(Cc3ccncc3)c3ccccc23)cc1 — remaining signal (FGFR1; cell-free assay; 0.5 µM): 97.2%
CCCS(=O)(=O)Nc1ccc(F)c(C(=O)c2c[nH]c3ncc(-c4ccc(Cl)cc4)cc23)c1F — inhibition (FGFR1; enzyme activity, inhibitor; 1 µM): < 10%
CN(c1ccnc(CNc2nc(Nc3ccc4c(c3)CC(=O)N4)ncc2C(F)(F)F)n1)S(C)(=O)=O — remaining binding (FGFR1; cell-free assay, competition with immobilised ligand; 1 µM): 82%
C=CC(=O)Nc1cccc(-n2nc3c(=O)[nH]nc(N)c3c2-c2oc3ccc(C)cc3c2C)c1 — inhibition (FGFR1; enzyme activity, inhibitor, ELISA; 10 nM): 10.6%
C[C@@H]1CCN(C(=O)CC#N)C[C@@H]1N(C)c1ncnc2[nH]ccc12 — remaining signal (FGFR1; cell-free assay; 0.5 µM): 101%
COc1ccc(/C=C/C(=O)c2ccc(NC3=C(Cl)C(=O)c4ccccc4C3=O)cc2)cc1O — inhibition (FGFR1; enzyme activity, inhibitor, ADP detection; 1 µM): > 70%
CS(=O)(=O)c1cc(C2(NC(=O)c3cncc4c3cnn4-c3ccc(F)cc3)CC2)ccn1 — remaining binding (FGFR1; cell-free assay, competition with immobilised ligand; 1 µM): 95%
Cc1cc(NC(=O)c2cccc3cc(-c4cccc5[nH]nc(N)c45)ccc23)ccc1F — activity vs control (FGFR1 V561M; enzyme activity, inhibitor; 0.1 µM): 92%
Cc1noc([C@H]2C[C@@H](c3ccc(C(F)(F)F)cc3)CN(C(=O)N3CCS(=O)(=O)C3)C2)n1 — remaining binding (FGFR1; cell-free assay, competition with immobilised ligand; 1 µM): 100%
Cc1ccc(C(=O)NCc2ccsc2)cc1C#Cc1cn(C(C)C)c2ncnc(N)c12 — activity vs control (FGFR1; enzyme activity, inhibitor; 1 µM): 33%
Cc1c[nH]c2nccc(Oc3c(F)cc(Nc4cc(Cl)nc(N)n4)cc3F)c12 — remaining binding (FGFR1; cell-free assay, competition with immobilised ligand; 0.1 µM): 100%
CSc1nc(C)c(-c2ccnc(Nc3ccc(N4CCOCC4)cc3)c2)[nH]1 — inhibition (FGFR1; cell-free assay, inhibitor; 10 µM): 26.2%
C[C@@H]1CN(c2cc(-c3n[nH]c4ccc(OC5(C)CC5)cc34)ncn2)C[C@H](C)O1 — remaining binding (FGFR1; cell-free assay, competition with immobilised ligand; 0.1 µM): 100%
COc1cc2ncnc(Nc3ccc(F)c(Cl)c3)c2cc1OCCCN1CCOCC1 — remaining signal (FGFR1; cell-free assay; 0.5 µM): 96.4%
Cc1cc(NC(=O)c2cccc(S(F)(F)(F)(F)F)c2)cc(-n2ccn3nc(-c4cccnc4)cc23)c1 — remaining binding (FGFR1; cell-free assay, competition with immobilised ligand; 1 µM): 100%
C[S+]([O-])c1ccc(-c2nc(-c3ccncc3)c(-c3ccc(F)cc3)[nH]2)cc1 (stereo not drawn) — remaining signal (FGFR1; cell-free assay; 0.5 µM): 90.7%
Cn1cc(Cl)c2c(Oc3c(F)cc(Nc4cc(Cl)nc(N)n4)cc3F)ccnc21 — remaining binding (FGFR1; cell-free assay, competition with immobilised ligand; 0.1 µM): 100%
COc1cc2ncnc(Nc3ccc(Oc4ccccc4)c(C)c3C)c2cc1OC — inhibition (FGFR1; enzyme activity, inhibitor; 1 µM): -2%
CNCc1ccccc1-c1csc([C@H](C)Nc2nc(C)nc3cc(OC)c(OC)cc23)c1 — remaining binding (FGFR1; cell-free assay, competition with immobilised ligand; 1 µM): 100%
O=C1Nc2ccc(Cl)cc2C1=Cc1cc(Cl)c(O)c(Cl)c1 — remaining signal (FGFR1; cell-free assay; 0.5 µM): 90.8%
